KCNK9 block – KCNK9 potassium channel inhibitors, primary screen, HEK293 cells, thallium flux | Potassium channel subfamily K member 9 (Homo sapiens), Q9NPC2 | FluxOR thallium flux fluorescence; hits give low values | B-score at 10 µM | 310,000 compounds, 1.2% hits | AID 488922, 2010;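 active = ratio B-score over 3 SD below the library mean, with starting fluorescence within 5 SD of its mean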;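 also: negative B-score means less thallium flux so channel inhibition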
hERG protect – hERG rescue from dofetilide block, primary screen, cell-based, CHO-hERG, FluxOR thallium flux, dofetilide IC70. Voltage-gated inwardly rectifying potassium channel KCNH2 (Homo sapiens), Q12809. dofetilide IC70 present. activation (rescue from dofetilide block), less the hit threshold, % at 10 µM. 310,000 compounds, 0.51% hits. AID 1511, 2009;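 active = activation above the mean of controls blocked by dofetilide plus 5 SD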;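 also: thallium influx through hERG after potassium depolarization seen as dye fluorescence rise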
KCNK3 inh – human KCNK3 channel inhibitors, primary screen, CHO cells, FluxOR thallium flux, B-score | B-score at 10 µM | AID 602410, 2012 | 340,000 compounds, 0.84% hits | FluxOR fluorescence; hits give low values;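 active = B-score under library mean minus 4 SD, starting fluorescence ratio at most library mean plus 5 SD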;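 also: more negative B-score means stronger inhibition of thallium flux through KCNK3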
Kir21 block – inhibitors of mouse Kir2.1 inward-rectifier potassium channel; Inward rectifier potassium channel 2 (Mus musculus), P35561; HEK293-Kir2.1, FluxOR thallium flux fluorescence; hits give low values; B-score at 10 µM; 310,000 compounds, 0.85% hits; AID 1672, 2009;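 active = fluorescence ratio B-score at or below minus 3 SD of library scores, with starting-brightness B-score within 2 SD, cut at about -4.2 in these data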;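 also: channel flux triggered by added potassium and thallium sulfate stimulus; B-score of peak minus minimum fluorescence over baseline after thallium stimulus; more negative B-score means stronger Kir2.1 block with less thallium influx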
KCNQ1 pot – potentiators or activators of KCNQ1 channel, primary screen, cell-based, thallium flux, high-throughput; CHO-K1 KCNQ1, thallium flux FluxOR fluorescence; hits give high values; B-score at 10 µM; Potassium voltage-gated channel subfamily KQT member 1 (Homo sapiens), P51787; AID 2648, 2010; 310,000 compounds, 0.35% hits;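 active = fluorescence ratio B-score, a plate-corrected score, at least three library SD, with initial intensity B-score within 5 SD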
Target sequence (P51787 whole entry, looked up): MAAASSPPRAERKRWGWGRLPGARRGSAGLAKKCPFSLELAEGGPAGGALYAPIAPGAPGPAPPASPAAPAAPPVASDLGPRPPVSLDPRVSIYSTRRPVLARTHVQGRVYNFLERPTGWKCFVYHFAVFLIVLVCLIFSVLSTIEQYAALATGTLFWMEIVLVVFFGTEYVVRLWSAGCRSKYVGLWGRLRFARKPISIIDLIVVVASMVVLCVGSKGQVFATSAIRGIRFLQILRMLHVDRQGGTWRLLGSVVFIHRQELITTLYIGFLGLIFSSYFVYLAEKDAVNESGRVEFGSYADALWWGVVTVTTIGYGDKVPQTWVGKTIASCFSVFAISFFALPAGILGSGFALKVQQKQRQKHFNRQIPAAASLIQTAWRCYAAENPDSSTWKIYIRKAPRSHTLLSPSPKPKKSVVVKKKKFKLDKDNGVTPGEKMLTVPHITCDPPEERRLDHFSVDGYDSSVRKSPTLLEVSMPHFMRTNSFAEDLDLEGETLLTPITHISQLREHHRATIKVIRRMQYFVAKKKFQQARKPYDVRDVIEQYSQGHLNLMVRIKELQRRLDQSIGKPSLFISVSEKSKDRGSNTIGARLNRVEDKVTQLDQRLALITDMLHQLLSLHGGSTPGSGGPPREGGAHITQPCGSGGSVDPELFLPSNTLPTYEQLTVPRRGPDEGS
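Doses: Single concentration per compound, DMSO matched to controls | Test system: KCNQ1-transfected CHO-K1 cells | Timing: 90 min dye loading and 20 min compound exposure, both at room temperature | Measured by: Kinetic FluxOR thallium fluorescence, 10-s 1-Hz baseline, 110-s post-stimulus read | Medium: Assay buffer with matched DMSO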
KCNQ1 inh – inhibitors of human KCNQ1 channel, primary screen, cell-based, thallium flux, high-throughput | CHO-K1 KCNQ1, FluxOR thallium flux fluorescence; hits give high values | 310,000 compounds, 1.3% hits | B-score at 10 µM | Potassium voltage-gated channel subfamily KQT member 1 (Homo sapiens), P51787 | AID 2642, 2010;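 active = compounds whose thallium flux B-score, printed positive for inhibition, exceeds three library SD while starting fluorescence stays within three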;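 also: channel opened by potassium depolarization with thallium stimulus after 20 min compound exposure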
Each line names hits and unclear results; the compound was inactive in the other large screens. Shown are actives, neighbours in structure and some others; about 3.7% of the full set was active somewhere.

O=C(CN1CCN(S(=O)(=O)c2ccc(F)c(F)c2)CC1)Nc1ccccc1C(=O)NC1CC1	none (no result: KCNK9 block, hERG protect, Kir21 block, KCNQ1 pot, KCNQ1 inh)
CCCCn1c(N)nc2ccccc21	hERG protect 7.5
Clc1ccccc1CSc1nncn1NC/C=C/c1ccccc1	Kir21 block -6.6
Cc1nn(-c2ccccc2)c(C)c1/C=N/NC(=O)c1cccs1	KCNK9 block -7.8
CC(C)(C)OC(=O)NCCCCCNC(=O)c1[nH]cnc1C(=O)Nc1ccon1	none (no result: KCNK9 block, hERG protect, Kir21 block, KCNQ1 pot, KCNQ1 inh)
Cc1ccc(S(=O)(=O)N2CCCCC2)cc1C(=O)NCc1ccc(S(N)(=O)=O)cc1	none (no result: KCNK9 block, hERG protect, Kir21 block, KCNQ1 pot, KCNQ1 inh)
COc1cccc(COC(=O)C2CCN(S(=O)(=O)c3ccc(C)cc3)CC2)c1OC	none
CC(=O)Nc1cccc(OCC(=O)Nc2cccc(S(=O)(=O)N3CCCC3)c2)c1	none (no result: KCNK9 block, hERG protect, Kir21 block, KCNQ1 pot, KCNQ1 inh)
CCOC(=O)c1ccc(N=c2sc(C(=O)OC)cc(=O)n2-c2ccc(C(=O)OCC)cc2)cc1	KCNQ1 inh 6
c1ccc(CC(Nc2ccccn2)c2ccccc2)cc1 (stereo unspecified)	none
CC(=O)Nc1ccc(NC2=C(Cl)C(=O)c3ccccc3C2=O)cc1	KCNQ1 inh 12 (no result: KCNK3 inh)
Cc1ccc(NCCC(=O)c2cccc([N+](=O)[O-])c2)cc1	KCNQ1 inh 9
Cc1ccc(Cl)cc1NC(=S)N(Cc1cccnc1)Cc1ccccc1Cl	KCNQ1 inh 6
COc1ccccc1C=NNC(=O)c1ccccc1OCCOc1ccccc1	KCNK3 inh -10.2 (no result: KCNK9 block, hERG protect, Kir21 block, KCNQ1 pot, KCNQ1 inh)
COC(=O)c1ccc(C(=O)OC)c(NC(=O)C2CC(=O)N(C3CCCC3)C2)c1 (stereo unspecified)	none (no result: KCNK9 block, hERG protect, Kir21 block, KCNQ1 pot, KCNQ1 inh)
Cc1sc(NC(=O)c2ccccc2)c(C(c2ccc(Cl)cc2)N2CCN(CCO)CC2)c1C (stereo unspecified)	none
COc1ccc(NC(=O)C2(c3ccccc3)CCCC2)cc1	none
CCN(CC)S(=O)(=O)c1ccc(=O)n(CC(=O)N2Cc3ccccc3CC2C(N)=O)c1 (stereo unspecified)	none (no result: KCNK9 block, hERG protect, Kir21 block, KCNQ1 pot, KCNQ1 inh)
CCN(C(=O)COC(=O)c1ccc(Cl)c(S(=O)(=O)N2CCCCC2)c1)C1CCS(=O)(=O)C1 (stereo unspecified)	none (no result: KCNK9 block, hERG protect, Kir21 block, KCNQ1 pot, KCNQ1 inh)
Cc1ccc(NC(=O)CN2C(=O)S/C(=C\c3cccn3-c3cccc(C(=O)O)c3)C2=O)c(C)c1	hERG protect 5.4
O=C(O)c1cccc(-n2sc3ccccc3c2=O)c1	none (no result: KCNK9 block, hERG protect, Kir21 block, KCNQ1 pot, KCNQ1 inh)
Cc1ccc(S(=O)(=O)N2CCOCC2)cc1C(=O)NCCCn1ccnc1	hERG protect 4.7
COc1cccc(CC2(CO)CCN(C(=O)NCCc3ccccc3)CC2)c1	none
COc1ccc(NC2CCCN(C(=O)c3ccc(C)nc3)C2)cc1 (stereo unspecified)	none
Cc1c(-c2ccccc2)oc2c(C(=O)N3CCN(c4ccc([N+](=O)[O-])cc4)CC3)cccc2c1=O	KCNK9 block -7.06
COc1ccc(-c2cn3cc(C(=O)NN)ccc3n2)cc1	hERG protect 5.2
Nc1ncnc2c1ncn2C1C=C(CO)C(O)C1O (stereo unspecified)	none (no result: KCNK9 block, hERG protect, Kir21 block, KCNQ1 pot, KCNQ1 inh)
CCc1ccc(-n2cnc3cc(C(=O)NCC(OC)OC)ccc32)cc1	none
CC(CCc1ccccc1)NC(=O)COc1cc(F)ccc1[N+](=O)[O-] (stereo unspecified)	KCNQ1 pot 24
O=S(=O)(c1ccccc1)N1CCN(Cc2cc3c(cc2Br)OCCO3)CC1	none (no result: KCNK9 block, hERG protect, Kir21 block, KCNQ1 pot, KCNQ1 inh)
CC(C)Cn1nc(NS(=O)(=O)c2cccc3nonc23)c2cc3ccccc3nc21	none
COC(=O)c1cccnc1NC(=S)NC1CCCCC1	KCNQ1 pot 18
COc1ccc(Cl)cc1CN1CCN(c2nc(C)cc(C)c2C#N)CC1	KCNK3 inh -9.63
COC(=O)c1cnn(-c2ccccc2)c1-n1cccc1C=O	none
COCCNC(=O)C(C)OC(=O)c1cc2sccc2n1C (stereo unspecified)	hERG protect 5.7
COc1ccc(C)cc1N(C(=O)COc1ccccc1)c1nc2ccccc2s1	none

Bioassay records deposited in PubChem BioAssay by Johns Hopkins Ion Channel Center.
